PHOSPHO1 inh: PubChem AID 1565. Phosphoethanolamine/phosphocholine phosphatase (Homo sapiens), Q8TCT1. 290,000 compounds, 1.1% hits. recombinant PHOSPHO1, absorbance phosphatase assay. inhibition, % at 13.3 µM; in the data active means inhibition above about 60%
Target sequence (Q8TCT1 whole entry, looked up): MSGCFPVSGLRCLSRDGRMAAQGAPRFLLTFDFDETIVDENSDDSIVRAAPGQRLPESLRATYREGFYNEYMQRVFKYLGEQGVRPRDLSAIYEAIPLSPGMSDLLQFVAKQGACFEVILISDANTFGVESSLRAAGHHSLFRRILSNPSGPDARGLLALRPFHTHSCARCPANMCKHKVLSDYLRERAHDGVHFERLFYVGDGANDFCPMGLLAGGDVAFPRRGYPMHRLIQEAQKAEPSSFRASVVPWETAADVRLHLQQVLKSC
VIM-2 inhibitor: VIM-2 metallo-beta-lactamase inhibitors, primary screen, biochemical, epi-absorbance readout, Pseudomonas aeruginosa enzyme | purified VIM-2, nitrocefin hydrolysis, epi-absorbance fluorescence | inhibition, % at 5.6 µM | 290,000 compounds, 0.89% hits | AID 1527, 2009;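 active means inhibition above the mean of all tested compounds plus 3 SD, cutoff set per screening run, cut at about 7.5% in these data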;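 further: red hydrolysis product quenches plate fluorescence so inhibitors raise well fluorescence; 0% = enzyme with DMSO and 100% = DMSO without enzyme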
Calb FLC: C. albicans growth inhibition with fluconazole, primary screen, CaCi-2 strain, Alamar Blue fluorescence; C. albicans CaCi-2 (fluconazole-resistant clinical isolate) + fluconazole, 48 h; growth inhibition, % (test concentration not listed); 300,000 compounds, 0.57% hits; AID 1979, 2009;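 active means growth inhibition above about 58% in most replicates, limit read from the data, passing the limit was not always enough; inconclusive means exactly half the replicates above a set limit; inactive means most replicates below a set limit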;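 further: all wells also contain fluconazole at 8 µg/ml as a sub-toxic cotreatment; 0% = median of DMSO wells and 100% = median of geldanamycin control wells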
IMP-1 inh: IMP-1 metallo-beta-lactamase inhibitors, primary screen, biochemical, epi-absorbance readout, Pseudomonas aeruginosa enzyme; metallo-beta-lactamase IMP-1 (Pseudomonas aeruginosa); purified IMP-1, nitrocefin hydrolysis, epi-absorbance fluorescence; 290,000 compounds, 0.45% hits; inhibition, % at 5.6 µM;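 active means inhibition above the mean plus 3 SD of all compounds in the same screening run, cut at about 4.5% in these data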;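 further: 0% = IMP-1 with DMSO and 100% = DMSO wells lacking enzyme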
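Material – recombinant IMP-1 enzyme, purified · Amount – IMP-1 0.2 nM before substrate addition · Medium – HEPES buffer pH 7.1 with ZnSO4 and Brij 35 · Timing – 25 °C, 15 min preincubation, 25 min reaction · Measured by – plate fluorescence quenching by hydrolysis product, ex 480/em 530 nm · Read-out – percent enzyme inhibition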
ASAP1 inh: inhibitors of human ASAP1 ArfGAP activity, primary screen, biochemical, fluorescence polarization; AID 624377, 2012; ASAP1-stimulated ARF1 GTP hydrolysis, GDP FP detection; inhibition, % at 16.5 µM; 360,000 compounds, 0.19% hits; in the data active means inhibition above about 25%;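 further: 0% = vehicle with enzyme and substrate and 100% = no enzyme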
ARFGAP1 inh: inhibitors of rat ARFGAP1 GAP activity, primary screen, biochemical, fluorescence polarization, GDP tracer. Arfgap1-stimulated ARF1 GTP hydrolysis, GDP FP detection. inhibition, % at 16.5 µM. 360,000 compounds, 0.26% hits. AID 651572, 2012;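 active means inhibition above a per-plate limit, mean inhibition of low control wells plus 3 SD, cut at about 25% in these data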;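 further: 0% = DMSO wells with enzyme and 100% = wells lacking Arfgap1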
Target sequence (Q62848 1-136 limits assumed): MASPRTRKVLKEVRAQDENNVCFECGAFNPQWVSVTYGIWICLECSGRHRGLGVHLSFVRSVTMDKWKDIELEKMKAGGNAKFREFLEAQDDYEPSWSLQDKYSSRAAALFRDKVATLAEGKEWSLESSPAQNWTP
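Replicates: Single well per compound | Assay system: Truncated rat Arfgap1 GAP domain | Control set: No-Arfgap1 wells (100%) versus DMSO full-reaction wells (0%) | Times: Enzyme reaction 120 min at 25 °C after 20 min preincubation | Reagent: Human ARF1(Δ1-17)-GTP substrate | Measured by: Tracer-displacement fluorescence polarization with EDTA stop, 620/688 nm | Measure: Percent inhibition of Arfgap1-stimulated GTP hydrolysis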
* marks the source's active call; other numbers are inactive results; ? = inconclusive; . = no result shown. Only some compounds are listed: those with a hit (about 2.6% of all), similar ones and a draw of the others.

SMILES | PHOSPHO1 inh | VIM-2 inhibitor | Calb FLC | IMP-1 inh | ASAP1 inh | ARFGAP1 inh
Cn1c(C(=O)NCCCN2CCN(c3ccccc3F)CC2)cc2c(=O)[nH]c3ccccc3c21 | 11 | 11* | -31 | -6 | -7 | -4
O=C(Nc1nc(-c2ccccn2)cs1)c1ccc([N+](=O)[O-])o1 | 93* | -3 | 3 | -3 | 5 | 5
COCCN1C(=O)[C@H]2C[C@@]13O[C@H](c1ccccn1)N=C3CC1c3ccccc3C[C@@]12C (stereo partly specified) | . | . | . | . | -7 | -6
Cc1nc(COC(=O)c2ccc(S(=O)(=O)N3CCCC3)cc2)cs1 | 81* | -3 | 0 | -2 | 1 | -16
O=C(Nn1c(O)c(C=C2N=c3ccccc3=N2)sc1=S)c1ccccc1 | 86* | -5 | -4 | -5 | 3 | 3
O=C(Cc1c[nH]c2ccccc12)Nc1ccc(Nc2cccnc2)c(-c2cccc(Cl)c2)c1 | . | . | . | . | 7 | 20
Cc1ccc(O)c(C2=NNC(c3ccc(Cl)cc3)C2)c1 (stereo unspecified) | 27 | -1 | 78* | -1 | 1 | 6
CN1CC(O)(C(O)C(O)C(O)CO)SC1=S (stereo unspecified) | . | . | . | . | 4 | -1
N=c1c2c(-c3ccccc3)c(-c3ccccc3)n(Cc3ccccc3)c2ncn1CCO | 46 | 0 | 97* | -2 | -3 | -5
Cc1cc(NC(=O)CSc2nnc(-c3ccoc3C)n2N)no1 | 55 | -4 | -18 | -4 | -14 | -5
Oc1cccc(Nc2nc(O)c(/C=C3\C=Nc4ccccc43)s2)c1 | 12 | -2 | . | -3 | 3 | 6
Cc1nc2ccc(NC(=O)COc3ccccc3)cc2s1 | -19 | -4 | 108* | -3 | 0 | -6
Cc1ccc(CCNC(=O)C2CCCN(c3ncnc4c3nc3n4CCCCC3)C2)cc1 (stereo unspecified) | 80* | -1 | -3 | -5 | 6 | -2
C[C@H](O)[C@@H]1CN2CCc3ccc(-c4ccc5c(c4)OCO5)cc3[C@@H]2C[C@@H]1N(C)Cc1cc(Cl)cc(Cl)c1 | . | . | . | . | -3 | 2
CCn1c(SCC(=O)c2ccc(O)c(O)c2)nnc1-c1ccccc1OC | 47 | 1 | 96* | -3 | 4 | -7
Cc1ccc(NC(=O)Cc2nnc(SCC(=O)c3ccc(Br)cc3)n2C)cc1Cl | 78* | -3 | -10 | -4 | 2 | 7
C#CCN1C[C@@]2(O)CC[C@@H](O)[C@@H](OC)[C@@H]2[C@@]1(C)[C@H](O)CC=C(C)C | . | . | . | . | -4 | 6
O=C(OCn1ncc(Cl)c(Cl)c1=O)c1ccccc1Cl | -36 | -4 | 108* | -2 | 0 | 1
O=C(NNC(=S)Nc1ccc(Cl)cc1)c1ccccc1OC(F)F | -7 | -3 | 102* | -3 | 3 | -7
Nc1nc(SCC(=O)C23CC4CC(CC(C4)C2)C3)n[nH]1 | 88* | -1 | -6 | -3 | 8 | 1
CC(=O)Nc1cc(-c2cccc(NS(C)(=O)=O)c2)cn2c(-c3ccc(F)c(Cl)c3)cnc12 | . | . | . | . | -11 | 3
COc1cccc(Nc2nc3ccccc3n3cnnc23)c1 | 6 | 7.8* | 21 | -4 | 3 | 7
COc1ccc(NC(=O)NCc2ccco2)cc1OC | 28 | 0 | 4 | -2 | 13 | -7
O=C1/C(=C\c2ccccn2)SC(=S)N1Nc1ncc(C(F)(F)F)cc1Cl | -63 | -2 | 27 | -1 | . | .
CCn1c(SCC(=O)c2cc(C)n(C)c2C)nnc1-c1ccccc1 | 62* | -2 | -1 | -2 | -1 | 8
SMILES | PHOSPHO1 inh | VIM-2 inhibitor | Calb FLC | IMP-1 inh | ASAP1 inh | ARFGAP1 inh
COc1ccc(C(=O)NC(=S)N2CC(C)OC(C)C2)cc1 (stereo unspecified) | -3 | -1 | 1 | -1 | -1 | 5
CCC(=O)N1Cc2cc(C(=O)Nc3nccs3)nc(-c3cccc(-c4ccccc4OC)c3)c2[C@H]1CCO | . | . | . | . | -3 | -6
CCOC1=C2[C@@H](CN(S(=O)(=O)c3ccc(C)cc3)[C@H]2c2cccc3ccccc23)[C@H]2C(=O)NC(=O)[C@H]2C1 | . | . | . | . | 9 | 0
O=C(O)c1ccc(NC2=C/C(=N/S(=O)(=O)c3cccs3)c3ccccc3C2=O)cc1 | . | . | . | . | 11 | -10
CC1=C(C(=O)Nc2ccccc2)C(c2ccco2)C(C#N)=C(SCC(=O)Nc2cccc(C)c2C)N1 (stereo unspecified) | 14 | 4 | -11 | 1 | 4 | 5
Cc1sc2nc(SCC(=O)N3CCN(CCO)CC3)n(-c3ccccc3)c(=O)c2c1C | 25 | 24* | 17 | -1 | -3 | 9
C/C=C/Cn1c(Br)nc2c1c(=O)[nH]c(=O)n2C | 10 | -4 | -11 | -3 | . | .
COc1ccc(/C=C2\Oc3cc(OCC(=O)N4CCC[C@H]4C(=O)O)ccc3C2=O)c(OC)c1 | -8 | 1 | -6 | -1 | . | .
CCc1nc2c(OCc3cc(Cl)cc(Cl)c3)cccn2c1N(C=O)Cc1ccc(OC)cc1 | . | . | . | . | 12 | -3
COC(=O)C1=C(C)N(C)C(=NCC2CC2)NC1c1ccccc1C(F)(F)F (stereo unspecified) | . | . | . | . | 23 | 0
CCNCCNC(=O)c1c(O)c2cccc3c2n(c1=O)CCC3 | 12 | 8.5* | -3 | -2 | 5 | -1
CCOC(=O)[C@]12CCC=C1N(Cc1ccc(Cl)cc1Cl)C(=O)[C@H](CC(=O)N1CCSCC1)C2 | . | . | . | . | 8 | 18
Cc1ccc(OCc2cc(C(=O)NCc3ccc(OC(F)(F)F)cc3)no2)cn1 | 17 | -2 | 9 | -3 | 3 | -3
CCN(C(=O)c1ccco1)c1nc(-c2ccc(OC)cc2)cs1 | 17 | 0 | -1 | -2 | -7 | 0
Nc1ccn([C@@H]2O[C@H](C(=O)N[C@H](Cc3ccccc3)C(=O)N3CCN(C(=O)N4CCCCC4)CC3)[C@@H](O)[C@H]2O)c(=O)n1 | . | . | . | . | -5 | 5
Cc1cc(C(F)(F)F)nn1Cc1n[nH]c(=S)n1-c1cccc(Cl)c1 | 84* | -4 | 20 | -3 | 18 | 7
CN(Cc1cn(Cc2cccc(Cl)c2)nn1)C1CN(Cc2cn(Cc3cccc(Cl)c3)nn2)S(=O)(=O)C1 (stereo unspecified) | . | . | . | . | -4 | 7

Screening data deposited in PubChem BioAssay by several laboratories.
